Assay results taken from ChEMBL document CHEMBL4251591, “Primaquine hybrids as promising antimycobacterial and antimalarial agents” (Eur J Med Chem, 2018).
pIC50: −log10 of the molar value. ≈ marks a conversion by molar mass, not a printed value.

Columns and labels:
Mycobacterium avium = experiment: Antimycobacterial activity against Mycobacterium avium subsp. paratuberculosis CIT03 clinical isolate after 11 days by Alamar Blue assay; format: functional; details: CIT03, 264 h
L6 = experiment: Cytotoxicity against rat L6 cells after 70 hrs by Alamar Blue-based assay; format: cell-based; details: L6, 70 h
Method in brief: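 Rat skeletal myoblast L-6 cells, 4000 per well, in RPMI 1640 with 10% FBS and L-glutamine. Eleven 3-fold serial dilutions spanning 100 to 0.002 were tested for 70 h. Alamar Blue was then added for 2 h and fluorescence read at ex 536 / em 588 nm. IC50 came from linear regression of sigmoid curves, averaged over two replicate experiments, with podophyllotoxin as control.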

[1] = test system: Mycobacterium tuberculosis; experiment: Antimycobacterial activity against Mycobacterium tuberculosis H37Ra ATCC 25177 after 7 days by Alamar Blue assay; format: functional; details: H37Ra ATCC 25177, 168 h
Method in brief: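 Log-phase culture washed and resuspended in supplemented Middlebrook 7H9GC broth, adjusted to McFarland No. 1, then diluted 1:20. Equal volumes of culture and DMSO-prepared compound dilutions were tested in duplicate for 7 days. 10% AlamarBlue was added, with 570/600 nm readings for background and after 24 h reincubation. Blue meant no growth, pink meant growth. MIC was the lowest concentration without visible growth.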

[2] = test system: Mycobacterium avium complex sp.; experiment: Antimycobacterial activity against Mycobacterium avium complex CIT19/06 clinical isolate after 5 days by Alamar Blue assay; format: functional; details: CIT19/06, 120 h
Plasmodium berghei = experiment: Antimalarial activity against liver stage of firefly luciferase-expressing Plasmodium berghei infected in human HuH7 cells measured after 48 hrs post parasite addition by luciferase-based luminescence assay; format: functional, organism-based; details: Huh-7, 48 h
Method in brief: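 HuH7 hepatoma cells seeded at 1.0 × 10^4 per well the day before infection. Drug-containing medium was added 1 h before 1.0 × 10^4 sporozoites, followed by centrifugation at 1800 × g for 5 min. Infection load was read by bioluminescence 48 h later, and host viability by CellTiter-Blue. IC50 came from nonlinear regression of normalized dose-response curves.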

HEK293 = experiment: Cytotoxicity against human HEK293 cells; format: cell-based

SMILES	MIC (Mycobacterium avium) [µg/mL]	IC50 (L6) [µg/mL]	MIC [1] [µg/mL]	MIC [2] [µg/mL]	pIC50 (Plasmodium berghei)	IC50 (HEK293) [µg/mL]
COc1cc(NC(C)CCCNC(=O)NCCCC(C)Nc2cc(OC)cc3cccnc23)c2ncccc2c1 (configuration not stated)	128 (≈ 235 µM)	> 100	128 (≈ 235 µM)	256 (≈ 470 µM)		
COc1ccc(/C=C/C(=O)NCCCC(C)Nc2cc(OC)cc3cccnc23)cc1 (configuration not stated)	64 (≈ 153 µM)	> 100	64 (≈ 153 µM)	128 (≈ 305 µM)		
COc1cc(NC(C)CCCNC(=O)/C=C/c2ccccc2)c2ncccc2c1 (configuration not stated)	16 (≈ 41.1 µM)		16 (≈ 41.1 µM)	32 (≈ 82.2 µM)		
COc1cc(NC(C)CCCNC(=O)/C=C/c2ccc(Cl)cc2)c2ncccc2c1 (configuration not stated)	64 (≈ 151 µM)		64 (≈ 151 µM)	128 (≈ 302 µM)		
COc1ccc(/C(=N/NC(=O)NNC(=O)NCCCC(C)Nc2cc(OC)cc3cccnc23)c2ccccc2)cc1 (configuration not stated)	4 (≈ 7.02 µM)		2 (≈ 3.51 µM)	16 (≈ 28.1 µM)		
COc1cc(NC(C)CCCNC(=O)NNC(=O)N(C)C(c2ccccc2)c2ccccc2)c2ncccc2c1 (configuration not stated)	64 (≈ 118 µM)		64 (≈ 118 µM)	64 (≈ 118 µM)		
COc1ccc(C(=NNC(=O)NNC(=O)NCCCC(C)Nc2cc(OC)cc3cccnc23)c2ccc(OC)cc2)cc1 (configuration not stated)	4 (≈ 6.67 µM)		2 (≈ 3.34 µM)	16 (≈ 26.7 µM)	7.08	
COc1cc(NC(C)CCCNC(=O)NNC(=O)NCCCC(C)Nc2cc(OC)cc3cccnc23)c2ncccc2c1 (configuration not stated)	4 (≈ 6.64 µM)		2 (≈ 3.32 µM)	16 (≈ 26.5 µM)		
COc1cc(NC(C)CCCNC(=O)NNC(=O)Nc2ccc(Cl)c(C(F)(F)F)c2)c2ncccc2c1 (configuration not stated)	2 (≈ 3.71 µM)	30 (≈ 55.7 µM)	2 (≈ 3.71 µM)	2 (≈ 3.71 µM)		
COc1cc(NC(C)CCCNC(=O)NNC(=O)NCCCO)c2ncccc2c1 (configuration not stated)	256 (≈ 612 µM)		256 (≈ 612 µM)	256 (≈ 612 µM)		
COc1cc(NC(C)CCCNC(=O)NNC(=O)NCCCCCO)c2ncccc2c1 (configuration not stated)	256 (≈ 573 µM)		256 (≈ 573 µM)	256 (≈ 573 µM)		
COc1cc(NC(C)CCCNC(=O)NNC(=O)N(CCO)CCO)c2ncccc2c1 (configuration not stated)	256 (≈ 571 µM)		256 (≈ 571 µM)	256 (≈ 571 µM)		
COc1cc(NC(C)CCCNC(=O)N(C)C(c2ccccc2)c2ccccc2)c2ncccc2c1 (configuration not stated)	128 (≈ 265 µM)	80.5 (≈ 167 µM)	128 (≈ 265 µM)	128 (≈ 265 µM)		
COc1cc(NC(C)CCCNC(=O)NC(c2ccccc2)c2ccc(Cl)cc2)c2ncccc2c1 (configuration not stated)	128 (≈ 254 µM)		128 (≈ 254 µM)	128 (≈ 254 µM)		
COc1ccc(/C(=N/NC(=O)NCCCC(C)Nc2cc(OC)cc3cccnc23)c2ccccc2)cc1 (configuration not stated)	128 (≈ 250 µM)	> 100	128 (≈ 250 µM)	256 (≈ 500 µM)		
COc1ccc(C(=NNC(=O)NCCCC(C)Nc2cc(OC)cc3cccnc23)c2ccc(OC)cc2)cc1 (configuration not stated)	128 (≈ 236 µM)	> 100	128 (≈ 236 µM)	256 (≈ 473 µM)		
COc1cc(NC(C)CCCNC(=O)Nc2ccc(Cl)c(C(F)(F)F)c2)c2ncccc2c1 (configuration not stated)	16 (≈ 33.3 µM)		16 (≈ 33.3 µM)	16 (≈ 33.3 µM)		
COc1cc(NC(C)CCCNC(=O)NN)c2ncccc2c1 (configuration not stated)	32 (≈ 101 µM)		32 (≈ 101 µM)	32 (≈ 101 µM)		
COc1cc(NC(C)CCCNC(=O)Nc2cccc(C(F)(F)F)c2)c2ncccc2c1 (configuration not stated)	2 (≈ 4.48 µM)	150 (≈ 336 µM)	2 (≈ 4.48 µM)	2 (≈ 4.48 µM)		
COc1cc(NC(C)CCCNC(=O)Nc2ccc(O)cc2)c2ncccc2c1 (configuration not stated)	128 (≈ 324 µM)	14.8 (≈ 37.5 µM)	128 (≈ 324 µM)	256 (≈ 649 µM)		
COc1cc(NC(C)CCCNC(=O)Nc2cc(C(F)(F)F)cc(C(F)(F)F)c2)c2ncccc2c1 (configuration not stated)						7.67 (≈ 14.9 µM)
COc1cc(NC(C)CCCNC(=O)NNC(=O)Nc2ccc(C(F)(F)F)cc2)c2ncccc2c1 (configuration not stated)	128 (≈ 254 µM)		128 (≈ 254 µM)	128 (≈ 254 µM)	7.13	
COc1cc(NC(C)CCCNC(=O)NNC(=O)Nc2ccc(F)cc2)c2ncccc2c1 (configuration not stated)					5.73	
COc1cc(NC(C)CCCNC(=O)NNC(=O)Nc2cccc(O)c2)c2ncccc2c1 (configuration not stated)	128 (≈ 283 µM)		128 (≈ 283 µM)	256 (≈ 566 µM)		
COc1cc(NC(C)CCCNC(=O)NNC(=O)Nc2ccc(Cl)cc2)c2ncccc2c1 (configuration not stated)	128 (≈ 272 µM)		128 (≈ 272 µM)	256 (≈ 544 µM)	7.38	
COc1cc(NC(C)CCCNC(=O)NNC(=O)Nc2cccc(Cl)c2)c2ncccc2c1 (configuration not stated)	128 (≈ 272 µM)		128 (≈ 272 µM)	256 (≈ 544 µM)		
COc1cc(NC(C)CCCNC(=O)Nc2cccc(Cl)c2)c2ncccc2c1 (configuration not stated)	16 (≈ 38.7 µM)	10 (≈ 24.2 µM)	16 (≈ 38.7 µM)	16 (≈ 38.7 µM)		
COc1cc(NC(C)CCCNC(=O)NNC(=O)Nc2cccc(F)c2)c2ncccc2c1 (configuration not stated)	128 (≈ 282 µM)		128 (≈ 282 µM)	256 (≈ 563 µM)		
